Experimental data published in ChEMBL document CHEMBL1275589, “Molecular epidemiology, sequence types, and plasmid analyses of KPC-producing Klebsiella pneumoniae strains in Israel” (2010).
Values after ≈ are worked out from the molar mass of the structure shown.

Legend:
Klebsiella pneumoniae [1] = assay: Antimicrobial activity against KPC-3 producing Klebsiella pneumoniae 557 ST 258 expressing beta-lactamase TEM-1 by agar dilution method
Klebsiella pneumoniae [2] = assay: Antimicrobial activity against carbapenem-resistant KPC-2 producing Klebsiella pneumoniae 588 transformant by agar dilution method; type: functional
Klebsiella pneumoniae [3] = assay: Antimicrobial activity against carbapenem-resistant KPC-2 producing Klebsiella pneumoniae 531 transformant by agar dilution method; type: functional
Klebsiella pneumoniae [4] = assay: Antimicrobial activity against carbapenem-resistant KPC-2 producing Klebsiella pneumoniae 475 ST 277 expressing beta-lactamase SHV-27, CTX-M-15 and OXA-4 by agar dilution method; type: functional
Klebsiella pneumoniae [5] = assay: Antimicrobial activity against carbapenem-resistant KPC-2 producing Klebsiella pneumoniae 475 transformant by agar dilution method; type: functional
Klebsiella pneumoniae [6] = assay: Antimicrobial activity against carbapenem-resistant KPC-2 producing Klebsiella pneumoniae 365 transformant by agar dilution method; type: functional
Klebsiella pneumoniae [7] = assay: Antimicrobial activity against carbapenem-resistant KPC-2 producing Klebsiella pneumoniae 526 ST 376 expressing beta-lactamase SHV-1 by agar dilution method; type: functional
Klebsiella pneumoniae [8] = assay: Antimicrobial activity against KPC-3 producing Klebsiella pneumoniae 549 ST 327 expressing beta-lactamase TEM-1 and CTX-M-2 by agar dilution method; type: functional
Klebsiella pneumoniae [9] = assay: Antimicrobial activity against carbapenem-resistant KPC-2 producing Klebsiella pneumoniae 588 ST 340 expressing beta-lactamase TEM-1 and SHV-11 by agar dilution method; type: functional
Escherichia coli = assay: Antimicrobial activity against Escherichia coli Genehogs by agar dilution method; type: functional
Summary of the method: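 Carbapenem MICs by agar dilution, interpreted per CLSI. FDA Enterobacteriaceae breakpoints applied: susceptible ≤2 μg/ml, intermediate 4 μg/ml, resistant ≥8 μg/ml. Transformants were made in recipient E. coli GeneHogs with purified plasmid DNA.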

Klebsiella pneumoniae [10] = assay: Antimicrobial activity against carbapenem-resistant KPC-2 producing Klebsiella pneumoniae 525 ST 376 expressing beta-lactamase SHV-1 by agar dilution method; type: functional
Klebsiella pneumoniae [11] = assay: Antimicrobial activity against carbapenem-resistant KPC-2 producing Klebsiella pneumoniae 469 ST 277 expressing beta-lactamase SHV-27, CTX-M-15 and OXA-4 by agar dilution method; type: functional
Klebsiella pneumoniae [12] = assay: Antimicrobial activity against carbapenem-resistant KPC-2 producing Klebsiella pneumoniae 526 transformant by agar dilution method; type: functional
Klebsiella pneumoniae [13] = assay: Antimicrobial activity against carbapenem-resistant KPC-2 producing Klebsiella pneumoniae 365 ST 376 expressing beta-lactamase SHV-1, CTX-M-15 and OXA-4 by agar dilution method
Klebsiella pneumoniae [14] = assay: Antimicrobial activity against KPC-3 producing Klebsiella pneumoniae 557 transformant by agar dilution method; type: functional
Klebsiella pneumoniae [15] = assay: Antimicrobial activity against carbapenem-resistant KPC-2 producing Klebsiella pneumoniae 523 transformant by agar dilution method; type: functional
Klebsiella pneumoniae [16] = assay: Antimicrobial activity against carbapenem-resistant KPC-2 producing Klebsiella pneumoniae 469 transformant by agar dilution method; type: functional
Klebsiella pneumoniae [17] = assay: Antimicrobial activity against carbapenem-resistant KPC-2 producing Klebsiella pneumoniae 523 ST 340 expressing beta-lactamase TEM-1, SHV-11 and OXA-2 by agar dilution method; type: functional
Klebsiella pneumoniae [18] = assay: Antimicrobial activity against carbapenem-resistant KPC-2 producing Klebsiella pneumoniae 525 transformant by agar dilution method; type: functional
Klebsiella pneumoniae [19] = assay: Antimicrobial activity against KPC-3 producing Klebsiella pneumoniae 549 transformant by agar dilution method; type: functional
Klebsiella pneumoniae [20] = assay: Antimicrobial activity against carbapenem-resistant KPC-2 producing Klebsiella pneumoniae 531 ST 376 expressing beta-lactamase SHV-1 by agar dilution method; type: functional

`C[C@@H](O)[C@H]1C(=O)N2C(C(=O)O)=C(S[C@@H]3CN[C@H](C(=O)N(C)C)C3)[C@H](C)[C@H]12` [MEROPENEM] gave an MIC (Klebsiella pneumoniae [1]) of 128 µg/mL (≈ 334 µM), an MIC (Klebsiella pneumoniae [2]) of 4 µg/mL (≈ 10.4 µM) and an MIC (Klebsiella pneumoniae [3]) of 4 µg/mL (≈ 10.4 µM). The MIC (Klebsiella pneumoniae [4]) was 64 µg/mL (≈ 167 µM), the MIC (Klebsiella pneumoniae [5]) was 4 µg/mL (≈ 10.4 µM) and the MIC (Klebsiella pneumoniae [6]) was 4 µg/mL (≈ 10.4 µM). For the same molecule, the MIC (Klebsiella pneumoniae [7]) was 64 µg/mL (≈ 167 µM), the MIC (Klebsiella pneumoniae [8]) was 8 µg/mL (≈ 20.9 µM) and the MIC (Klebsiella pneumoniae [9]) was 64 µg/mL (≈ 167 µM). It also gave an MIC (Escherichia coli) of 0.012 µg/mL (≈ 0.0313 µM), an MIC (Klebsiella pneumoniae [10]) of 64 µg/mL (≈ 167 µM) and an MIC (Klebsiella pneumoniae [11]) of 32 µg/mL (≈ 83.4 µM). The MIC (Klebsiella pneumoniae [12]) was 4 µg/mL (≈ 10.4 µM), the MIC (Klebsiella pneumoniae [13]) was 64 µg/mL (≈ 167 µM) and the MIC (Klebsiella pneumoniae [14]) was 4 µg/mL (≈ 10.4 µM). It also gave an MIC (Klebsiella pneumoniae [15]) of 4 µg/mL (≈ 10.4 µM), an MIC (Klebsiella pneumoniae [16]) of 4 µg/mL (≈ 10.4 µM) and an MIC (Klebsiella pneumoniae [17]) of 32 µg/mL (≈ 83.4 µM). For the same molecule, the MIC (Klebsiella pneumoniae [18]) was 4 µg/mL (≈ 10.4 µM), the MIC (Klebsiella pneumoniae [19]) was 2 µg/mL (≈ 5.22 µM) and the MIC (Klebsiella pneumoniae [20]) was 64 µg/mL (≈ 167 µM).
With `C[C@@H](O)[C@H]1C(=O)N2C(C(=O)O)=C(S[C@@H]3CN[C@H](C(=O)Nc4cccc(C(=O)O)c4)C3)[C@H](C)[C@H]12` the MIC (Klebsiella pneumoniae [1]) was 256 µg/mL (≈ 538 µM), the MIC (Klebsiella pneumoniae [2]) was 8 µg/mL (≈ 16.8 µM) and the MIC (Klebsiella pneumoniae [3]) was 2 µg/mL (≈ 4.21 µM). The MIC (Klebsiella pneumoniae [4]) was 128 µg/mL (≈ 269 µM), the MIC (Klebsiella pneumoniae [5]) was 8 µg/mL (≈ 16.8 µM) and the MIC (Klebsiella pneumoniae [6]) was 8 µg/mL (≈ 16.8 µM). For the same molecule, the MIC (Klebsiella pneumoniae [7]) was 64 µg/mL (≈ 135 µM), the MIC (Klebsiella pneumoniae [8]) was 32 µg/mL (≈ 67.3 µM) and the MIC (Klebsiella pneumoniae [9]) was 128 µg/mL (≈ 269 µM). The MIC (Escherichia coli) was 0.012 µg/mL (≈ 0.0252 µM), the MIC (Klebsiella pneumoniae [10]) was 128 µg/mL (≈ 269 µM) and the MIC (Klebsiella pneumoniae [11]) was 64 µg/mL (≈ 135 µM). It also gave an MIC (Klebsiella pneumoniae [12]) of 8 µg/mL (≈ 16.8 µM), an MIC (Klebsiella pneumoniae [13]) of 64 µg/mL (≈ 135 µM) and an MIC (Klebsiella pneumoniae [14]) of 4 µg/mL (≈ 8.41 µM). The MIC (Klebsiella pneumoniae [15]) was 8 µg/mL (≈ 16.8 µM), the MIC (Klebsiella pneumoniae [16]) was 4 µg/mL (≈ 8.41 µM) and the MIC (Klebsiella pneumoniae [17]) was 64 µg/mL (≈ 135 µM). It also gave an MIC (Klebsiella pneumoniae [18]) of 4 µg/mL (≈ 8.41 µM), an MIC (Klebsiella pneumoniae [19]) of 4 µg/mL (≈ 8.41 µM) and an MIC (Klebsiella pneumoniae [20]) of 128 µg/mL (≈ 269 µM).
Work on GENTAMICIN yielded an MIC (Klebsiella pneumoniae [2]) of 2 µg/mL, an MIC (Klebsiella pneumoniae [3]) of less than 1 µg/mL and an MIC (Klebsiella pneumoniae [4]) greater than 16 µg/mL. For the same molecule, the MIC (Klebsiella pneumoniae [5]) was greater than 16 µg/mL, the MIC (Klebsiella pneumoniae [6]) was less than 1 µg/mL and the MIC (Klebsiella pneumoniae [7]) was less than 1 µg/mL. It also gave an MIC (Klebsiella pneumoniae [8]) greater than 16 µg/mL, an MIC (Klebsiella pneumoniae [9]) of less than 1 µg/mL and an MIC (Escherichia coli) of less than 1 µg/mL. The MIC (Klebsiella pneumoniae [10]) was less than 1 µg/mL, the MIC (Klebsiella pneumoniae [11]) was greater than 16 µg/mL and the MIC (Klebsiella pneumoniae [12]) was less than 1 µg/mL. The MIC (Klebsiella pneumoniae [14]) was less than 1 µg/mL, the MIC (Klebsiella pneumoniae [15]) was 2 µg/mL and the MIC (Klebsiella pneumoniae [16]) was greater than 16 µg/mL. The MIC (Klebsiella pneumoniae [17]) was greater than 16 µg/mL, the MIC (Klebsiella pneumoniae [18]) was less than 1 µg/mL and the MIC (Klebsiella pneumoniae [19]) was less than 1 µg/mL. It also gave an MIC (Klebsiella pneumoniae [20]) of less than 1 µg/mL.
Work on `CC(C)(O/N=C(\C(=O)N[C@@H]1C(=O)N2C(C(=O)[O-])=C(C[n+]3ccccc3)CS[C@H]12)c1csc(N)n1)C(=O)O` [CEFTAZIDIME] yielded an MIC (Klebsiella pneumoniae [1]) greater than 64 µg/mL, an MIC (Klebsiella pneumoniae [2]) of 16 µg/mL (≈ 29.3 µM) and an MIC (Klebsiella pneumoniae [3]) of 16 µg/mL (≈ 29.3 µM). It also gave an MIC (Klebsiella pneumoniae [4]) of 16 µg/mL (≈ 29.3 µM), an MIC (Klebsiella pneumoniae [5]) of 16 µg/mL (≈ 29.3 µM) and an MIC (Klebsiella pneumoniae [6]) of 16 µg/mL (≈ 29.3 µM). For the same molecule, the MIC (Klebsiella pneumoniae [7]) was greater than 64 µg/mL, the MIC (Klebsiella pneumoniae [8]) was 16 µg/mL (≈ 29.3 µM) and the MIC (Klebsiella pneumoniae [9]) was 16 µg/mL (≈ 29.3 µM). The MIC (Escherichia coli) was less than 1 µg/mL, the MIC (Klebsiella pneumoniae [10]) was greater than 64 µg/mL and the MIC (Klebsiella pneumoniae [11]) was greater than 64 µg/mL. For the same molecule, the MIC (Klebsiella pneumoniae [12]) was 16 µg/mL (≈ 29.3 µM), the MIC (Klebsiella pneumoniae [13]) was greater than 64 µg/mL and the MIC (Klebsiella pneumoniae [14]) was greater than 64 µg/mL. The MIC (Klebsiella pneumoniae [15]) was 16 µg/mL (≈ 29.3 µM), the MIC (Klebsiella pneumoniae [16]) was greater than 64 µg/mL and the MIC (Klebsiella pneumoniae [17]) was 16 µg/mL (≈ 29.3 µM). It also gave an MIC (Klebsiella pneumoniae [18]) of 16 µg/mL (≈ 29.3 µM), an MIC (Klebsiella pneumoniae [19]) greater than 64 µg/mL and an MIC (Klebsiella pneumoniae [20]) greater than 64 µg/mL.
With `C[C@H]1COc2c(N3CCN(C)CC3)c(F)cc3c(=O)c(C(=O)O)cn1c23.C[C@H]1COc2c(N3CCN(C)CC3)c(F)cc3c(=O)c(C(=O)O)cn1c23.O` [LEVOFLOXACIN] the MIC (Klebsiella pneumoniae [1]) was greater than 8 µg/mL, the MIC (Klebsiella pneumoniae [2]) was less than 0.12 µg/mL and the MIC (Klebsiella pneumoniae [3]) was less than 0.25 µg/mL. The MIC (Klebsiella pneumoniae [5]) was less than 0.12 µg/mL, the MIC (Klebsiella pneumoniae [6]) was less than 0.12 µg/mL and the MIC (Klebsiella pneumoniae [7]) was greater than 8 µg/mL. For the same molecule, the MIC (Klebsiella pneumoniae [8]) was greater than 8 µg/mL, the MIC (Klebsiella pneumoniae [9]) was greater than 8 µg/mL and the MIC (Escherichia coli) was 0.006 µg/mL. For the same molecule, the MIC (Klebsiella pneumoniae [10]) was greater than 8 µg/mL, the MIC (Klebsiella pneumoniae [11]) was less than 0.25 µg/mL and the MIC (Klebsiella pneumoniae [12]) was less than 0.12 µg/mL. It also gave an MIC (Klebsiella pneumoniae [13]) greater than 8 µg/mL, an MIC (Klebsiella pneumoniae [14]) of less than 0.25 µg/mL and an MIC (Klebsiella pneumoniae [15]) of 0.25 µg/mL. The MIC (Klebsiella pneumoniae [16]) was less than 0.25 µg/mL, the MIC (Klebsiella pneumoniae [17]) was greater than 8 µg/mL and the MIC (Klebsiella pneumoniae [18]) was less than 0.25 µg/mL. The MIC (Klebsiella pneumoniae [19]) was less than 0.25 µg/mL and the MIC (Klebsiella pneumoniae [20]) was greater than 8 µg/mL.
